Test results published in the M2OR odorant receptor database.
Numbering of substitutions follows the chain as printed.

Legend:
Details in all cases: stereoisomer not certain
OR5AC2 (Homo sapiens) = target: T1, OR5AC2 (Homo sapiens) (UniProt Q9NZP5)
T1 sequence (whole entry): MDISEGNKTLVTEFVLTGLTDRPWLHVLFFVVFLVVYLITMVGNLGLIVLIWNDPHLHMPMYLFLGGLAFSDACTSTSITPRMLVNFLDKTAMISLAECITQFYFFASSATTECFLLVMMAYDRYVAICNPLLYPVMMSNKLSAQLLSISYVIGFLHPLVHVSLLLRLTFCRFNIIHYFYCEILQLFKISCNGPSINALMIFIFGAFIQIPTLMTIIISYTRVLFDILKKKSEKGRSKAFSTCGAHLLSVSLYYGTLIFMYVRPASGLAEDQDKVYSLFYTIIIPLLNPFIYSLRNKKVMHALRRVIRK
Procedure, shortened: (§1)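 Transient luciferase assays in mammalian cell lines were common, though methods varied by source. The values come from published papers and their supplementary material, with extra details from the original authors when needed. Responsive refers to a measured signal the original authors judged statistically different from baseline, and non-responsive (inactive) to the remainder.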

OR52N4 (Homo sapiens) = target: T2, OR52N4 (Homo sapiens) (UniProt Q8NGI2)
T2 sequence (whole entry): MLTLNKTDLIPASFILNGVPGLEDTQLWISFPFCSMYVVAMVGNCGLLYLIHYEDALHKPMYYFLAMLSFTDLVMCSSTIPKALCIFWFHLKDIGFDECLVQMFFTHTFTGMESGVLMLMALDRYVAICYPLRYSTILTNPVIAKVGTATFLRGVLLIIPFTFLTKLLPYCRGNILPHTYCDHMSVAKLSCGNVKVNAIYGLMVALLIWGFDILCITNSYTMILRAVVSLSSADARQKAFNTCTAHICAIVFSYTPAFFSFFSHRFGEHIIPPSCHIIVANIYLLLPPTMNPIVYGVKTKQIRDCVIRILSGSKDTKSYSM
Procedure, shortened: as §1

OR52N5 (Homo sapiens) = target: T3, OR52N5 (Homo sapiens) (UniProt Q8NH56)
T3 sequence (whole entry): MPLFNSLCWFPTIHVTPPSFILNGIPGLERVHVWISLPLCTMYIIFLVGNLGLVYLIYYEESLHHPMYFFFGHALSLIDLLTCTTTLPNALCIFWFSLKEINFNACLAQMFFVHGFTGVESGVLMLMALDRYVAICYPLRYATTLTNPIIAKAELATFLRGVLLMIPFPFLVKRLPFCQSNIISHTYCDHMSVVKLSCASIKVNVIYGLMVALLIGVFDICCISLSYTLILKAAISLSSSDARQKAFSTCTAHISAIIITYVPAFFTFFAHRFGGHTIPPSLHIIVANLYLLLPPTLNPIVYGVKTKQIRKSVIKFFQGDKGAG
Procedure, shortened: as §1

OR52R1 (Homo sapiens) = target: T4, OR52R1 (Homo sapiens) (UniProt Q8NGF1)
T4 sequence (whole entry): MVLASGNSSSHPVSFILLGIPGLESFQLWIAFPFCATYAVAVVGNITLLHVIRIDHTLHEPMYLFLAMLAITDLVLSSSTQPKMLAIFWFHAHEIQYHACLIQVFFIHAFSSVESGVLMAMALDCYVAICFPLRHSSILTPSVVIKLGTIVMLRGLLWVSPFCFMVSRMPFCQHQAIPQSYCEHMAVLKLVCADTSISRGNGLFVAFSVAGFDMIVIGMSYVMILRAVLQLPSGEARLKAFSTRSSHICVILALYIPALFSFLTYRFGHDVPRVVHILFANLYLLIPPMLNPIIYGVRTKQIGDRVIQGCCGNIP
Procedure, shortened: as §1

OR52W1 (Homo sapiens) = target: T5, OR52W1 (Homo sapiens) (UniProt Q6IF63)
T5 sequence (whole entry): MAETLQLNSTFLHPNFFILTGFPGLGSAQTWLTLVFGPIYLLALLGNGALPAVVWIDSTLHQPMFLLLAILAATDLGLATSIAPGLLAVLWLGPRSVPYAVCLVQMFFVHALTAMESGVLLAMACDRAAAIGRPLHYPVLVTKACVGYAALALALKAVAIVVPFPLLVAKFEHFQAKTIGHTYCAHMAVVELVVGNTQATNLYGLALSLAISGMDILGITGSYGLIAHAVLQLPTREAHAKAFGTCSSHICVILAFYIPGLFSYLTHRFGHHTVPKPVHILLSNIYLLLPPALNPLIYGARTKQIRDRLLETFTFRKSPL
Procedure, shortened: as §1

OR56A1 (Homo sapiens) = target: T6, OR56A1 (Homo sapiens) (UniProt Q8NGH5)
T6 sequence (whole entry): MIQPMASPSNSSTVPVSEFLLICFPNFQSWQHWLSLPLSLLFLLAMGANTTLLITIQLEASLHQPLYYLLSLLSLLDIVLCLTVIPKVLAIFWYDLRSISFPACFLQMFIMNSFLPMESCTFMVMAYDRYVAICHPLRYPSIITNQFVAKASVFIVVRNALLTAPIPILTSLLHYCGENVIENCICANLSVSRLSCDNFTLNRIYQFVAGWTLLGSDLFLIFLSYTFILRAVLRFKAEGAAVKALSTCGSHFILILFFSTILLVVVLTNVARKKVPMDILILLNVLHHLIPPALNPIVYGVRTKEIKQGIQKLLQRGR
Procedure, shortened: as §1

OR56A3 (Homo sapiens) = target: T7, OR56A3 (Homo sapiens) (UniProt Q8NH54)
T7 sequence (whole entry): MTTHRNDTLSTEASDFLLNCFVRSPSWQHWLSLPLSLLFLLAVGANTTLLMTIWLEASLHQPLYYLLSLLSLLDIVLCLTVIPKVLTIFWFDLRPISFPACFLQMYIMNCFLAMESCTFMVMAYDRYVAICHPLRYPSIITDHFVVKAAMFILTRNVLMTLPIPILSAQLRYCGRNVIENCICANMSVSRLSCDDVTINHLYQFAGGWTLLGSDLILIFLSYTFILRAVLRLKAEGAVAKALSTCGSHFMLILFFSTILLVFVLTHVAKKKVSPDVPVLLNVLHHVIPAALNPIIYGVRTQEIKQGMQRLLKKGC
Procedure, shortened: as §1

OR56A4 (Homo sapiens) = target: T8, OR56A4 (Homo sapiens) (UniProt Q8NGH8)
T8 sequence (whole entry): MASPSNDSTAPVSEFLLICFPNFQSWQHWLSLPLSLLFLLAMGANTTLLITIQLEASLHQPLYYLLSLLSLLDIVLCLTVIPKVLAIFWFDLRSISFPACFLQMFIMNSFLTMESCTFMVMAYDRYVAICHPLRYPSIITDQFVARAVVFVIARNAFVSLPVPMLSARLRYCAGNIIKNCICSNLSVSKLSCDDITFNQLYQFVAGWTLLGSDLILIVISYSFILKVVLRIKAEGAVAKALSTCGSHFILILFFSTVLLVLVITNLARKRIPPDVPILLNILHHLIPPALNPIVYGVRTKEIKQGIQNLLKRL
Procedure, shortened: as §1

OR56A5 (Homo sapiens) = target: T9, OR56A5 (Homo sapiens) (UniProt P0C7T3)
T9 sequence (whole entry): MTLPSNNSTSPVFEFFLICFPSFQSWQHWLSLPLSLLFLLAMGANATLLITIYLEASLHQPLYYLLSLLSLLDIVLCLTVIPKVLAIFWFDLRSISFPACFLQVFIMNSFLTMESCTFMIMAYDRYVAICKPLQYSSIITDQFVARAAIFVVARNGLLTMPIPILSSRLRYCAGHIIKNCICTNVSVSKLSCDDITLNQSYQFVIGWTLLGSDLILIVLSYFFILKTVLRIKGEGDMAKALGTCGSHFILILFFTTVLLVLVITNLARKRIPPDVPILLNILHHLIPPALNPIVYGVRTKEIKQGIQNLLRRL
Procedure, shortened: as §1

OR56B1 (Homo sapiens) = target: T10, OR56B1 (Homo sapiens) (UniProt Q8NGI3)
T10 sequence (whole entry): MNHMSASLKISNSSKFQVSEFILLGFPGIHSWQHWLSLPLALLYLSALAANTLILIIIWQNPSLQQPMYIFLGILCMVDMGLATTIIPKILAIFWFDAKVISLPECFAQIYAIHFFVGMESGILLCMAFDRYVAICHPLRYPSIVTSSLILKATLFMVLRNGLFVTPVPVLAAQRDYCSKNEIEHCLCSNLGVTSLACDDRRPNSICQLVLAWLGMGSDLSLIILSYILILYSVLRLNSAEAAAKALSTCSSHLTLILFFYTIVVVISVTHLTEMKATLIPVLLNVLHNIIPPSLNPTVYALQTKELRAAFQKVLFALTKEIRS
Procedure, shortened: as §1

OR56B4 (Homo sapiens) = target: T11, OR56B4 (Homo sapiens) (UniProt Q8NH76)
T11 sequence (whole entry): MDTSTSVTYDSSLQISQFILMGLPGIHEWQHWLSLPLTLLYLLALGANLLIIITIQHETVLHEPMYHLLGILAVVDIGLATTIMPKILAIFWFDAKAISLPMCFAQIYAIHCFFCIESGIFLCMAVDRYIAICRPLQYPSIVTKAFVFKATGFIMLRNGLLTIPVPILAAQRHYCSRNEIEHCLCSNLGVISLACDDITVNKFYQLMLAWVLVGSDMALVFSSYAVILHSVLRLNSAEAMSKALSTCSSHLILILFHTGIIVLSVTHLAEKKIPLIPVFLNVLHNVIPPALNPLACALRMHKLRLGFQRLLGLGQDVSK
Procedure, shortened: as §1

OR5A1 (Homo sapiens) = target: T12, OR5A1 (Homo sapiens) (UniProt Q8NGJ0)
T12 sequence (whole entry): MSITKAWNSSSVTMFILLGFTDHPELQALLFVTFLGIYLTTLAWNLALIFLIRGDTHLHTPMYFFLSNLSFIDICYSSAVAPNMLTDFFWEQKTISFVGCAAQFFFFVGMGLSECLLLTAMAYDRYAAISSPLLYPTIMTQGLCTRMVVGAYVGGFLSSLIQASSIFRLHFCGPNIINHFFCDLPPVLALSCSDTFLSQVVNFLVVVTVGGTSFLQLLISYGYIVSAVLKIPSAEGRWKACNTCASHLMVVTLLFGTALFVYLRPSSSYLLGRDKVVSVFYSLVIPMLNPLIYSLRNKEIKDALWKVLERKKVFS
Procedure, shortened: as §1

OR5A1 D183N = tested on: T13, OR5A1 D183N
T13 sequence (whole entry): T12 sequence (whole entry) with D183N
Procedure, shortened: as §1

OR5A2 (Homo sapiens) = target: T14, OR5A2 (Homo sapiens) (UniProt Q8NGI9)
T14 sequence (whole entry): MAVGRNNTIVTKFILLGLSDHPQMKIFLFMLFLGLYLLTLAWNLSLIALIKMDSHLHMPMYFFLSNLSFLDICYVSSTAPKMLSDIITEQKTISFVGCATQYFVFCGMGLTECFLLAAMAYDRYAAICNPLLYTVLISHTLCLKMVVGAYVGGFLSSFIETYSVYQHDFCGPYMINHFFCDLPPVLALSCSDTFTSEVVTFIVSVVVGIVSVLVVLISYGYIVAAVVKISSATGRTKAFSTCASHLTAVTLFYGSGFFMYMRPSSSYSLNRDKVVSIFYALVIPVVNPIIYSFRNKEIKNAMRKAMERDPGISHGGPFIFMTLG
Procedure, shortened: as §1

OR5AK2 (Homo sapiens) = target: T15, OR5AK2 (Homo sapiens) (UniProt Q8NH90)
T15 sequence (whole entry): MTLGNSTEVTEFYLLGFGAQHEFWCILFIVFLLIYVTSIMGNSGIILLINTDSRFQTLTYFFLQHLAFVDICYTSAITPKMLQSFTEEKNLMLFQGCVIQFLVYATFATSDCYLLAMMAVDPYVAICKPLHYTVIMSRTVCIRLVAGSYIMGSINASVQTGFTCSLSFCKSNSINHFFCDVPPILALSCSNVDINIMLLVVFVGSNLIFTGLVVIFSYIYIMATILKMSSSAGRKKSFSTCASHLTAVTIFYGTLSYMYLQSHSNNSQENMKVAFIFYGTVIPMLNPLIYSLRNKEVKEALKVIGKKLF
Procedure, shortened: as §1

OR5AN1 (Homo sapiens) = target: T16, OR5AN1 (Homo sapiens) (UniProt Q8NGI8)
T16 sequence (whole entry): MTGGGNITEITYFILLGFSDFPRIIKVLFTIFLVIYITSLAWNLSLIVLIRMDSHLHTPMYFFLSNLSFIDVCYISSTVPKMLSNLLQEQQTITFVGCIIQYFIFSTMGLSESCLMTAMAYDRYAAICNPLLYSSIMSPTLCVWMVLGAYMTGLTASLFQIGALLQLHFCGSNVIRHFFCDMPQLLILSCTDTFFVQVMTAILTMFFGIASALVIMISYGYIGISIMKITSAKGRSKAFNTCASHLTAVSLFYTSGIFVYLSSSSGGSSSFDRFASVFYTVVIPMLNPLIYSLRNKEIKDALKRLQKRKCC
Procedure, shortened: as §1

OR5AP2 (Homo sapiens) = target: T17, OR5AP2 (Homo sapiens) (UniProt Q8NGF4)
T17 sequence (whole entry): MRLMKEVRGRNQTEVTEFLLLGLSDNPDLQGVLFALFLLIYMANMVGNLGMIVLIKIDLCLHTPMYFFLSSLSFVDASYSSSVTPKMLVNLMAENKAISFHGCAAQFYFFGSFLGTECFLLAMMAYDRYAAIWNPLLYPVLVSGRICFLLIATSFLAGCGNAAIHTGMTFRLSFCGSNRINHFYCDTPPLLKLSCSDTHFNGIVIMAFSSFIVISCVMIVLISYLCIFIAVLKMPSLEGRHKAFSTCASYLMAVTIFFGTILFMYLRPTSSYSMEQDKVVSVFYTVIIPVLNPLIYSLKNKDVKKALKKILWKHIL
Procedure, shortened: as §1

Measured: odorant receptor agonist call

CCc1ccc(CC(C)(C)C=O)cc1
inactive: OR5AC2 (Homo sapiens)

CCCCCCC=CCCC=O
inactive: all assays above

CCCC(S)CCOC(C)=O (centres undefined)
not listed: OR56A4 (Homo sapiens)
inactive: all other assays above

CC1CC(C)(c2ccccc2)CO1 (centres undefined)
inactive: OR5AC2 (Homo sapiens)

CC1=C(O)C(=O)OC1C (centres undefined)
not listed: OR56A4 (Homo sapiens)
inactive: all other assays above

CC(CC=O)c1ccc(C(C)(C)C)cc1 (centres undefined)
inactive: OR5AC2 (Homo sapiens)

CCC(S)C(C)CO (centres undefined)
not listed: OR5A1 D183N
inactive: all other assays above

OCc1ccccc1
inactive: OR5AC2 (Homo sapiens)
